Common to all, as to type: functional, cell-based
Assay [1] concerns C2C12. As to the kind of experiment: Induction of cell differentiation in mouse C2C12 cells assessed as myotube formation at 5 uM. Put shortly:
(§1)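 C2C12 myoblasts grown 2 days in growth medium to about 70% confluence, then differentiation induced by serum reduction in differentiation medium containing compound at 5 µM final (from 20 mM DMSO stock). Controls received equal DMSO. Incubation at 37 °C for 7 days, medium changed at days 3 and 5. Myotube morphology was photographed under the microscope at 3, 5 and 7 days. Duplicates, four controls.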

Assay [2] deals with C2C12. Nature of the assay: Induction of cell differentiation in mouse C2C12 cells assessed as myotube formation at 5 uM after 5 days. Put shortly: as §1
Assay [3] relates to C2C12. As to the kind of experiment: Induction of cell differentiation in mouse C2C12 cells assessed as myotube formation at 5 uM after 3 days. The method, boiled down:
as §1

In assay [4] the test system is C2C12. Nature of the assay: Induction of cell differentiation in mouse C2C12 cells assessed as myotube formation at 5 uM after 7 days. The method, boiled down: as §1

Molecules are shown by their SMILES. Active and inactive are the calls of the source. The calls are words filed in the database; no cut-off is given here.

Consider `Fc1ncccc1-c1cnc(N(Cc2ccccc2)c2ccccc2)s1`, for which the result with C2C12 [1] was Active. For `Fc1ccc(-c2cnc(N(Cc3ccccc3)c3ccccc3)s2)cc1`, in the assay with C2C12 [1], the outcome was Active. Consider `O=[N+]([O-])c1ccc(-c2cnc(N(Cc3ccccc3)c3ccccc3)s2)cc1`, for which the result with C2C12 [1] was inactive. Take `c1ccc(CN(c2ccccc2)c2ncc(-c3cccs3)s2)cc1`: the outcome in the assay on C2C12 [2], in the assay on C2C12 [3], in the assay with C2C12 [1] and with C2C12 [4] was Active. On to `c1ccc(CN(c2ccccc2)c2ncc(-c3ccccc3)s2)cc1`, for which, in the assay on C2C12 [1], the result was Active. With `O=[N+]([O-])c1cccc(-c2cnc(N(Cc3ccccc3)c3ccccc3)s2)c1`, in the assay on C2C12 [1], the outcome was Active.

In the case of `Cc1ccc(-c2cnc(N(Cc3ccccc3)c3ccccc3)s2)cc1`, in the assay with C2C12 [1], the result was inactive. The same measure, in the same setting: the value for `Cc1ccccc1-c1cnc(N(Cc2ccccc2)c2ccccc2)s1` was “inactive”. Same read-out and setting: the value for `CCOC(=O)c1ccc(-c2cnc(N(Cc3ccccc3)c3ccccc3)s2)cc1` was “Active”.

Source of the values: ChEMBL document CHEMBL1759898, “Synthesis of 5-arylated N-arylthiazole-2-amines as potential skeletal muscle cell differentiation promoters” (Bioorg Med Chem Lett, 2011).
